Laboratory results reported in ChEMBL document CHEMBL1123888, “Aldosterone antagonists. 2. Synthesis and biological activities of 11,12-dehydropregnane derivatives” (J Med Chem, 1987).
Active and inactive are the calls of the source. The calls are words filed in the database; no cut-off is given here.

Columns and labels:
[1] = target: T1, Mineralocorticoid receptor (Rattus norvegicus) (UniProt P22199); assay: In vivo relative Mineralocorticoid activity in Male Sprague-Dawley rats; format: functional, organism-based
T1 sequence (whole entry): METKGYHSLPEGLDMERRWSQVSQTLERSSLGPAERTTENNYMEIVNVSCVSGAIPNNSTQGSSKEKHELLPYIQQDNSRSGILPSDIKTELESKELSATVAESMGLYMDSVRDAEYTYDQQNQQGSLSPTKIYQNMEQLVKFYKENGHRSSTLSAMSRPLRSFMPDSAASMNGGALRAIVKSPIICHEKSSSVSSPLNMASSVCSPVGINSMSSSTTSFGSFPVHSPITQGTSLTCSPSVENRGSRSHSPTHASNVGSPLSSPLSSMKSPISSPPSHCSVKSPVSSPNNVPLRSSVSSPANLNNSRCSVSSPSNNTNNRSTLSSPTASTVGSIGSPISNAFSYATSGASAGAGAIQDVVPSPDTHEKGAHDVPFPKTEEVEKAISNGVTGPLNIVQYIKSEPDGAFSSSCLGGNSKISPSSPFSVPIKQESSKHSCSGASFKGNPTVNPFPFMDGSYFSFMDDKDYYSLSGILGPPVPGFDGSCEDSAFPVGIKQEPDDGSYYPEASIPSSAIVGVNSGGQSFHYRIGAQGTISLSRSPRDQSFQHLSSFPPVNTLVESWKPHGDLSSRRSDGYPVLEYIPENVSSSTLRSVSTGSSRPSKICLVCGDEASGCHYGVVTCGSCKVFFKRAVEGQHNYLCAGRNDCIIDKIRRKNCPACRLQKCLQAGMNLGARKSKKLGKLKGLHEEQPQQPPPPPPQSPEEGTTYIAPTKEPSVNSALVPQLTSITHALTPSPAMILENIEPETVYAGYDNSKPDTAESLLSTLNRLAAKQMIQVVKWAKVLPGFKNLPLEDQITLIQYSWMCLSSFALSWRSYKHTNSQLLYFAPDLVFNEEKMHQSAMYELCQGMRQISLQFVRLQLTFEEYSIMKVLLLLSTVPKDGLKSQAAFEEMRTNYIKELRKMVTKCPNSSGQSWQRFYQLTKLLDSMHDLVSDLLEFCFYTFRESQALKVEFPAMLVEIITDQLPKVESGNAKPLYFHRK

[2] = target: T1, Mineralocorticoid receptor (Rattus norvegicus); assay: Relative binding affinity against Mineralocorticoid Receptor in Male Sprague-Dawley rats
Method in brief: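 Renal cytosol from male Sprague-Dawley rats (4-8 weeks) adrenalectomized bilaterally 1 or 2 days earlier. Incubated with various competitor concentrations and about 1 nM [3H]aldosterone, for 42-48 h at 0 °C or 100-120 min at 25 °C. Charcoal (DCC) separation of bound and free.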

[3] = target: T1, Mineralocorticoid receptor (Rattus norvegicus); assay: Relative binding affinity against mineralocorticoid receptor determined in rat renal cytosol using [3]Ald as ligand
Method in brief: (§1)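 Renal cytosol came from male Sprague-Dawley rats (4-8 weeks) adrenalectomized bilaterally 1 or 2 days earlier. It was incubated with various competitor concentrations and about 1 nM [3H]Ald for 42-48 h at 0 °C or 100-120 min at 25 °C. Bound and free steroid were separated by DCC.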

[4] = target: T1, Mineralocorticoid receptor (Rattus norvegicus); assay: Relative anti-mineralocorticoid potency compared to Spironolactone after oral administration; format: functional, organism-based
Method in brief: (§2)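 Male rats were bilaterally adrenalectomized (bioassay modified from Kagawa). Ald (1 µg/kg) was given sc, immediately followed by test compound in sesame oil sc or orally. Urine was collected from 2 to 6 h after steroid. Potency came from the urinary Na/K ratio of sample versus control, with 95% confidence limits.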

[5] = organism: Rattus norvegicus; assay: Displacement of [3H]promegestone from progestin receptor of rat uterine cytosol at 0 degree Centigrade
Method in brief: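 Uteri from estradiol-primed rats supplied the cytosol. It was incubated with various competitor concentrations and about 1 nM [3H]promegestone for 16-20 h at 0 °C. Bound and free steroid were separated by DCC. RBA (progesterone = 100%) = 100 × ratio of the 50%-inhibition concentrations of standard and competitor.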

[6] = target: T2, Androgen receptor (Rattus norvegicus) (UniProt P15207); assay: Relative anti-androgenic activity as suppressive effect on weight increase of ventral prostate in castrated immature rats given testosterone propionate; format: functional; conditions: Prostate gland
T2 sequence (whole entry): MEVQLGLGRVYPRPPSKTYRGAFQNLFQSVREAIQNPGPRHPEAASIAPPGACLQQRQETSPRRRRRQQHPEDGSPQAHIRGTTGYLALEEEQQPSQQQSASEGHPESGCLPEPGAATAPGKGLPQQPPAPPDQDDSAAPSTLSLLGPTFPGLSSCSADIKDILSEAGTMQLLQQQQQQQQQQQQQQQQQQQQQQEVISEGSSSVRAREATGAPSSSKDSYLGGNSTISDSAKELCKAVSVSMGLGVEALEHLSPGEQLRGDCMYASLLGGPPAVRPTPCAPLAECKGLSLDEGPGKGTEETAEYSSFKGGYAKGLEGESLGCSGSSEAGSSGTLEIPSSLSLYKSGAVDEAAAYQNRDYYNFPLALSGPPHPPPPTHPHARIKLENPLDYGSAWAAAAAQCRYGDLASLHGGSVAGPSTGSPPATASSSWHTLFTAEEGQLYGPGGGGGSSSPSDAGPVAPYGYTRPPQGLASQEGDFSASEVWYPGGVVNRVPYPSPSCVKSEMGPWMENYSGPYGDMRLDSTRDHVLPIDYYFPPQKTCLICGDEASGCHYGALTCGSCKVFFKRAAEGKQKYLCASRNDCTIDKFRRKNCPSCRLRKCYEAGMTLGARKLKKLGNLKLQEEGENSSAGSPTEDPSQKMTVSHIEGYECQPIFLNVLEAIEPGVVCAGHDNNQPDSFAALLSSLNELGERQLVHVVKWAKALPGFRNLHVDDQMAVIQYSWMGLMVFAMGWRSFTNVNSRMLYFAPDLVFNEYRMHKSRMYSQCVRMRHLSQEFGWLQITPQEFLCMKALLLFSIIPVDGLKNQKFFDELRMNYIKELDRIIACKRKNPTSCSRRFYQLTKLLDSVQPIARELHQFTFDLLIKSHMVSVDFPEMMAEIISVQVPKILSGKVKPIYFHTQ
Method in brief: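 Male Sprague-Dawley rats (3 weeks old) were castrated 3 days earlier. […] Suppression of accessory sex organ weight gain gave relative antiandrogenic activity.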

[7] = target: T1, Mineralocorticoid receptor (Rattus norvegicus); assay: Relative binding affinity to the rat mineralocorticoid receptor determined in rat renal cytosol using [3]Ald as ligand; method in brief: as §1
[8] = target: T1, Mineralocorticoid receptor (Rattus norvegicus); assay: Antagonist activity against Mineralocorticoid receptor after po administration in Male Sprague Dawley rats; (-) = negative; format: functional, organism-based; method in brief: as §2
[9] = target: T1, Mineralocorticoid receptor (Rattus norvegicus); assay: Antagonist activity against Mineralocorticoid receptor after subcutaneous administration in Male Sprague Dawley rats; (+) =positive; format: functional, organism-based; conditions: filed as antagonist; method in brief: as §2
[10] = target: T1, Mineralocorticoid receptor (Rattus norvegicus); assay: Antagonist activity against Mineralocorticoid receptor after oral administration in Male Sprague Dawley rats; (-) = negative; format: functional, organism-based; method in brief: as §2
[11] = target: T1, Mineralocorticoid receptor (Rattus norvegicus); assay: Agonist activity against Mineralocorticoid receptor after subcutaneous administration in Male Sprague Dawley rats; (-) = negative; format: functional, organism-based
[12] = target: T3, Progesterone receptor (Rattus norvegicus) (UniProt Q63449); assay: Relative binding affinity against progesterone receptor determined in rat […] cytosol using [3H]DHT as ligand
T3 sequence (whole entry): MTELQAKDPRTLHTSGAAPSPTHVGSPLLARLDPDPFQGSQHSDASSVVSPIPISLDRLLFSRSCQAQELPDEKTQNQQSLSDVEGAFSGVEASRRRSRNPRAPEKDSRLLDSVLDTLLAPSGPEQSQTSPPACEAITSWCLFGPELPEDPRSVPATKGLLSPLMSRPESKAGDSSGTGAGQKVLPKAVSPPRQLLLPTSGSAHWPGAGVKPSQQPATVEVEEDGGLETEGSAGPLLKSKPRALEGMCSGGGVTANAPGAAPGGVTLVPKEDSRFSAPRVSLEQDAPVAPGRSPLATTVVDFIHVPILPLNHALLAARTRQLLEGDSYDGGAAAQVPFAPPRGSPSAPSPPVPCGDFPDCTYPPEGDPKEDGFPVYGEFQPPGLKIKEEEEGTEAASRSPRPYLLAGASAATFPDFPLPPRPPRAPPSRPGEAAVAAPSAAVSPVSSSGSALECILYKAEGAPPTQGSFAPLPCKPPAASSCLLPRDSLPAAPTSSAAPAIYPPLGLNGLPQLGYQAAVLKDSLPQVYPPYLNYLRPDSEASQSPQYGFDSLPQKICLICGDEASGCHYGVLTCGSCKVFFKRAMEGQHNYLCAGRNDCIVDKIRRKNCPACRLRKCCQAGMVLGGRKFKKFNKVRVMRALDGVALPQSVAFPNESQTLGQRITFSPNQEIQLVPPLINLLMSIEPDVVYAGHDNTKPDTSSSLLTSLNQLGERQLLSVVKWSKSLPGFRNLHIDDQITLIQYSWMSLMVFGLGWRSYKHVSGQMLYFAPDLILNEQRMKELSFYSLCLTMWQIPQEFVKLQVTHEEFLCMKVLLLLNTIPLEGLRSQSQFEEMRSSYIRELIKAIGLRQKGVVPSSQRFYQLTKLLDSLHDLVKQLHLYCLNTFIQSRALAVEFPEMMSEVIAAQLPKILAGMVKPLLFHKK

[13] = target: T1, Mineralocorticoid receptor (Rattus norvegicus); assay: Relative binding affinity against Mineralocorticoid receptor in Male Sprague-Dawley rats; method in brief: as §1
[14] = target: T1, Mineralocorticoid receptor (Rattus norvegicus); assay: Agonist activity against Mineralocorticoid receptor was determined after subcutaneous administration in Male Sprague Dawley rats; (+) =positive; format: functional, organism-based; conditions: filed as agonist
[15] = target: T1, Mineralocorticoid receptor (Rattus norvegicus); assay: Relative potency compared to Aldosterone;Range is 72-216; format: functional
[16] = target: T1, Mineralocorticoid receptor (Rattus norvegicus); assay: Antagonist activity against Mineralocorticoid receptor was determined after subcutaneous administration in Male Sprague Dawley rats; format: functional, organism-based; method in brief: as §2
[17] = target: T1, Mineralocorticoid receptor (Rattus norvegicus); assay: Antagonist activity against Mineralocorticoid receptor after subcutaneous administration in Male Sprague Dawley rats; (-) = negative; format: functional, organism-based; method in brief: as §2
[18] = target: T1, Mineralocorticoid receptor (Rattus norvegicus); assay: Agonist activity against Mineralocorticoid receptor after subcutaneous administration in Male Sprague Dawley rats; (+) =positive; format: functional, organism-based; conditions: filed as agonist
[19] = target: T1, Mineralocorticoid receptor (Rattus norvegicus); assay: Relative potency ompared to Aldosterone;Range 4-187; format: functional

`C[C@]12CC[C@H]3[C@@H](CCC4=CC(=O)CC[C@@]43C)[C@@H]1CC[C@@H]2C(=O)CO` showed a Relative activity [1] of 1 and an RBA [2] of 58%.

With `CC12CCC(=O)C=C1C=CC1C2C=CC2(C)C1CC[C@@]21CCC(=O)O1` (some centres not stated) the RBA [3] was 70%, the Relative potency [4] was 2 and the RBA [5] was 4.7%. For the same compound, the Activity [6] was 1, the RBA [7] was 64% and the Activity [8] was “inactive”. The Activity [9] was “Antagonist” and the Activity [10] was “inactive”.

With `CC12CCC(=O)C=C1[C@H]1C[C@H]1C1C2C=CC2(C)C1CC[C@@]21CCC(=O)O1` (some centres not stated) the RBA [3] was 88%, the Relative potency [4] was 1.48 and the Activity [11] was “inactive”. The RBA [7] was 110%, the RBA [12] was 6.7% and the Activity [9] was “Antagonist”.

With `C[C@]12CC[C@@H]3C4CCC(=O)C=C4CC[C@H]3[C@@H]1CC[C@@H]2C(=O)CO` (some centres not stated) the Relative activity [1] was 1.5 and the relative binding affinity (RBA) [13] was 170.

For `CC12C=CC(=O)C=C1C=CC1C2C=CC2(C)C1C1CC1[C@@]21CCC(=O)O1` (some centres not stated), the RBA [3] was 160%, the Activity [14] was “Agonist” and the Relative potency [15] was 72. For the same compound, the RBA [7] was 200%, the RBA [12] was 19% and the Activity [16] was “inactive”.

`C[C@]12C[C@H](O)[C@H]3[C@@H](CCC4=CC(=O)CC[C@@]43C)[C@@H]1CC[C@@H]2C(=O)CO` was tested, and the Relative activity [1] was 0.14 and the RBA [2] was 14%.

With `CC12C=CC(=O)C=C1C1CC1C1C2C=CC2(C)C1CC[C@@]21CCC(=O)O1` (some centres not stated) the RBA [3] was 320%, the Activity [17] was “inactive” and the RBA [5] was 11%. For the same compound, the Activity [18] was “Agonist”, the RBA [7] was 300% and the Relative potency [19] was 4.
